bCat nuc transl – modulators of beta-catenin nuclear translocation, primary screen, imaging, HeLa cells, immunofluorescence, high-content; nuclear translocation activity, % at 5 µM; actives 0.3% (n = 190,000); AID 1665, 2009;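 active = nuclear translocation activity above 50% at 5 µM, with a well cell count of 50 or more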;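 note: per-cell ratio of nuclear to cytoplasmic median beta-catenin stain intensity; plate controls were DMSO negative control for no effect and GSK-3 inhibitor IX positive control for full effect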
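Test system: human HeLa cells, endogenous beta-catenin. Times: 24 h compound exposure, 37°C. Measured by: beta-catenin immunofluorescence imaging with DAPI.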
Ba/F3 V617F tox – reduced viability of JAK2V617F-dependent Ba/F3 cells, primary screen, JAK2V617F inhibitor project, cell-based, Ba/F3 EpoR-JAK2V617F, luminescence; ATP luminescence; inhibition, % at 5.6 µM; actives 1.1% (n = 220,000); AID 1446, 2008;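 active = inhibition above the campaign mean plus 3 SD over all tested compounds, cut at about 24% in these data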;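 note: cytokine-independent growth of Ba/F3 cells driven by EpoR plus mutant JAK2; 0% = DMSO-treated cells and 100% = JAK inhibitor I control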
BaF3 parental – parental Ba/F3 cell viability inhibition, counter-screen for JAK2V617F inhibitor project, murine pro-B, CellTiter-Glo luminescence; actives 1.1% (n = 220,000); CellTiter-Glo ATP luminescence; AID 1486, 2009; inhibition, % at 5.6 µM;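 active = inhibition above a per-campaign cutoff, the mean inhibition of all tested compounds plus 3 SD, cut at about 27% in these data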;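 note: 0% = DMSO wells and 100% = JAK Inhibitor I control wells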
KLF5 inhibitor – KLF5 expression inhibitors, primary screen, DLD-1 cells, luminescence; actives 0.23% (n = 290,000); DLD-1 KLF5 promoter-luciferase reporter; inhibition, % at 5 µM; AID 1700, 2009;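 active = inhibition above a per-plate limit of that plate's mean compound inhibition plus 3 SD, cut at about 60% in these data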;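 note: 0% = DMSO wells and 100% = LY294002 at 200 µM; higher means less KLF5 promoter-driven luciferase light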
MT stabilizer – microtubule stabilizers in HeLa cells, primary screen, imaging, high-content imaging; HeLa tubulin immunostaining HCS, 24 h; share of cells brighter than vehicle mean+2SD; % tubulin-high responders, % at 10 µM; actives 0.83% (n = 200,000);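 active = plate Z-score above 3 for both tubulin-high and condensed-nucleus cell shares, with cell loss under 80%, at 10 µM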;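 note: anti alpha tubulin signal scored within the nucleus-defined area of each cell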
IEC-6 tox – cytotoxicity in IEC-6 intestinal epithelial cells, primary screen, cytotoxicity control for KLF5 inhibitor project, cell-based, luminescence; IEC-6 cytotoxicity, luminescence viability; inhibition, % at 5 µM; actives 0.78% (n = 290,000); AID 1825, 2009;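 note: 0% = plate median of test compound wells and 100% = cytotoxic reference compound wells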
IEC-6 tox confirm – cytotoxic compounds in IEC-6 epithelial cells, confirmation, cytotoxicity control, cell-based, luminescence; AID 1907, 2009; IEC-6 rat intestinal epithelial viability; actives 63% (n = 1,900); shares compounds with IEC-6 tox; inhibition, % at 5 µM;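 note: 0% = vehicle and 100% = reference cytotoxic drug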
Active calls of the source: *; . = no result shown. Compounds with a hit are over-represented: about 2.1% of the library has one in this group of screens. Cut-off read from the data, not from the text of the source, unless noted: active = inhibition above about 22%; inactive = the rest.

SMILES | bCat nuc transl | Ba/F3 V617F tox | BaF3 parental | KLF5 inhibitor | MT stabilizer | IEC-6 tox | IEC-6 tox confirm
CC(=O)Nc1ccc(/C(C)=N\NC(=O)c2ccc(-c3ccccc3)cc2)cc1 | 0.6 | 87.5* | 81.5* | -55.8 | 2.1 | 25.5* | -6.1
CCN1CCN(CCNC(=O)c2ccc(/C=C3/Sc4ccccc4N(Cc4ccccc4C)C3=O)cc2)CC1 | 10.6 | 7.0 | 13.9 | -70.8 | 1.5 | 30.5* | 18.1
COc1cccc(CN(C)C(=O)C23CC4CC(CC(C4)C2)C3)c1 | . | . | . | -24.7 | . | -1.0 | .
Cc1cccc(NC2=NC(C)(C)N=C(N)N2)c1 | 0.6 | 98.9* | 101.1* | 20.0 | 2.7 | 77.0* | 70.2*
COc1cc2ccccc2cc1C(=O)N/N=C/c1ccc2c(c1)OCO2 | . | . | . | 35.1 | . | 37.1* | 25.5*
CCOC(=O)CSC1=C(C#N)C(c2ccc(C)s2)CC(=O)N1 (centres undefined) | 43.1 | 81.1* | 77.5* | 52.7 | 30.8* | 74.9* | 52.5*
Cc1cc(C)c2sc(NC(=O)c3ccc([N+](=O)[O-])o3)nc2c1 | . | . | . | -24.8 | . | 98.7* | 47.4*
N#CC1=C2SCC(O)(c3ccccc3)N2C(=O)CC1c1ccccc1 (centres undefined) | 45.9 | 81.6* | 79.5* | 56.2 | 33.7* | 76.7* | 60.2*
CC(=O)N(C1=C(Cl)C(=O)c2ccccc2C1=O)C1CCCCC1 | 2.9 | 1.5 | -4.9 | -12.6 | . | 25.1* | 8.5
CC(=O)c1ccc(NC(=O)c2ccc([N+](=O)[O-])o2)cc1 | . | . | . | -19.4 | . | 32.2* | 10.9
COc1cc(OC)cc(C(=O)Oc2c(CN3CCOCC3)cc(Cl)c3cccnc23)c1 | -1.7 | -2.4 | -4.8 | 23.0 | . | 80.1* | -6.7
CCOc1ccccc1OCC(=O)N/N=C(\C)Cc1ccc(OC)cc1 | 3.7 | 72.0* | 73.4* | 55.5 | 15.0* | 69.8* | -17.0
COC(=O)C1=C(NC(=O)c2ccc(C)cc2)CCS1 | -0.5 | 0.4 | 4.0 | -33.8 | 5.5 | -0.9 | .
Cc1ccc2[nH]c3c(c2c1)CCCC3NC(=O)CCl (centres undefined) | . | . | . | 42.8 | . | 56.5* | 60.3*
Oc1ccc(/C=N/Nc2ccnc3cc(Cl)ccc23)c(O)c1O | . | . | . | -21.4 | . | 2.1 | .
Cc1cccc(Nc2nc(NCc3ccco3)nc(N3CCOCC3)n2)c1 | 2.0 | -1.5 | 8.3 | -47.4 | 3.5 | 31.3* | 11.6
CN(CCOC(=O)c1ccco1)Cc1ccccc1 | . | 3.8 | 5.7 | -2.2 | 2.2 | 40.7* | 5.1
O=C(O)CCc1ccccc1OC(=O)c1ccccc1 | 0.8 | 0.4 | -4.4 | -15.2 | . | -8.0 | .
Cn1nccc1C(=O)NC1CCCc2c1cnn2-c1ccc(C(C)(C)C)cc1 (centres undefined) | . | . | . | -6.0 | . | 22.8* | 21.2
CCC(C)(C)NC(=O)CN(C(=O)CNS(=O)(=O)c1ccc(F)cc1)c1ccc2c(c1)OCCO2 | . | . | . | -26.7 | . | -5.7 | .
Cc1ccc(Nc2nc(N)nc(CCl)n2)c(C)c1 | -2.5 | 98.7* | 30.2* | -15.2 | . | 100.2* | 5.4
COc1ccc(NC(=O)Cn2c(=O)n(-c3ccc(OC)cc3OC)c(=O)c3c(C)c(C)sc32)cc1 | -2.0 | 1.1 | 7.5 | 10.1 | 1.7 | 7.0 | .
CCN(CC)c1ccc(/C=N/NC(=O)c2nnn(-c3nonc3N)c2C(C)C)c(O)c1 | . | . | . | 49.6 | . | 96.7* | 67.8*
O=C(CN(Cc1ccccc1)C(=O)CNS(=O)(=O)c1ccc(Cl)cc1)NCC1CCCO1 (centres undefined) | . | . | . | -17.3 | . | 1.7 | .
CC(=O)c1cccc(NC(=O)C(C)OC(=O)Cc2n[nH]c(=O)c3ccccc23)c1 (centres undefined) | . | . | . | -28.8 | . | -4.4 | .
FC(F)(F)c1ccc(Sc2nnc(-c3cccs3)n2CC2CCCO2)nc1 (centres undefined) | -1.4 | -0.6 | 1.2 | -11.9 | 2.0 | -0.3 | .

Bioassay records as filed in PubChem BioAssay.
